Assay outcomes (PubChem BioAssay)
Most compounds without a hit are left out; they make up all but 2.3% or so of the library.
FID counter: compounds displacing fluorescent DNA intercalator, primary screen, artefact control for HCV NS3 helicase inhibitor project, biochemical, FID fluorescence. DNA fluorescent intercalator displacement. hit rate 0.17% among 290,000. AID 1845, 2009. inhibition, % at 7.9 µM; in the data active = inhibition above about 37%;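 note: higher means more ethidium bromide displaced from hairpin DNA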
TRPC6 inhibitor: mouse TRPC6 channel inhibitors, primary screen, cell-based, HEK293, membrane potential dye. hit rate 1.1% among 310,000. AID 2553, 2010. B-score at 10 µM. ACh-evoked depolarization; hits give low values. Short transient receptor potential channel 6 (Mus musculus), Q61143;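 active = B-score under library mean minus 3 SD, initial fluorescence not abnormally high, positive integrated signal ratio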;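 note: B-score derived from integrated fluorescence ratio over the kinetic read; more negative B-score means stronger inhibition of depolarization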
TRPC4 potent: positive allosteric modulators of TRPC4, primary screen, cell-based, mouse TRPC4beta, HEK293 mu-opioid, Fluo-4 calcium | Short transient receptor potential channel 4 (Mus musculus), Q9QUQ5 | AID 2227, 2009 | hit rate 0.42% among 310,000 | B-score at 10 µM | DAMGO EC20, Fluo-4 Ca2+ flux; hits give high values;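 active = B-score of calcium response area above 5 SD of library B-scores, with initial fluorescence ratio within 5 SD of library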
Target sequence (Q9QUQ5 whole entry, looked up): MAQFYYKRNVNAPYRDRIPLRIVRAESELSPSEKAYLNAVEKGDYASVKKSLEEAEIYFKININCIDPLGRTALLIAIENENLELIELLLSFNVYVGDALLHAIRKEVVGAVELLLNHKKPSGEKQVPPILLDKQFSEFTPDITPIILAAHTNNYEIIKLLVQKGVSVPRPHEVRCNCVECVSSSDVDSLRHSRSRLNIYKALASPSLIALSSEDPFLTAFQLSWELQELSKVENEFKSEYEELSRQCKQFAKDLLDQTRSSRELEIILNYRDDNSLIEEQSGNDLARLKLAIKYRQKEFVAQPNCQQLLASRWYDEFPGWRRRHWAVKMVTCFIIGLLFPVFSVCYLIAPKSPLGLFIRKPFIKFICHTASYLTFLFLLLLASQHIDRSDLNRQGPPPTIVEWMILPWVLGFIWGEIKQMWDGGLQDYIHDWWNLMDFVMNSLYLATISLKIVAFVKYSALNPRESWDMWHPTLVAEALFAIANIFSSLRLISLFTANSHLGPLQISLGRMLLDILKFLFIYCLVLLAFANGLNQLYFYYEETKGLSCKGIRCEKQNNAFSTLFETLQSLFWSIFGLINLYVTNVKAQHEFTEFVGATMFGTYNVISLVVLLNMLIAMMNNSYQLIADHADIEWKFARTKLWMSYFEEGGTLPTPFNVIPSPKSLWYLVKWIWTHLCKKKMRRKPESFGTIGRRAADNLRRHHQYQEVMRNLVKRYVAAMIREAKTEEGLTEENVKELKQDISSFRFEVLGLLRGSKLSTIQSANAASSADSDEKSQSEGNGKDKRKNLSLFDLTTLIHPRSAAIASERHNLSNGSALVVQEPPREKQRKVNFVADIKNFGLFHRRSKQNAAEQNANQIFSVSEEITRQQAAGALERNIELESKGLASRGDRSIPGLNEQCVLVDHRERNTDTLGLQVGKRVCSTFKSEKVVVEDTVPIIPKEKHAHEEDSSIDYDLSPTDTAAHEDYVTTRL
TRPC4 agonist: activators of mouse TRPC4 channel, primary screen, Fluo4 calcium, HEK293 TRPC4beta/mu-opioid cells; Short transient receptor potential channel 4 (Mus musculus), Q9QUQ5; Fluo4 calcium fluorescence; hits give high values; B-score at 10 µM; hit rate 0.49% among 310,000;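 active = B-score above 5 SD of library B-scores, and initial fluorescence ratio not above library mean plus 5 SD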;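 note: positive B-score marks a calcium rise read as TRPC4 activation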
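Technique: kinetic Fluo4 calcium fluorescence; Test system: TRPC4beta and mu-opioid receptor HEK293 stable cells; Measure: B-scored integrated calcium fluorescence ratio; Benchmarks: low control buffer alone, high control maximal DAMGO; Schedule: 45 min room-temperature Fluo4 loading, 110 s read.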
TRPC4 inh: inhibitors of mouse TRPC4 channel, primary screen, Fluo4 calcium, HEK293 TRPC4beta/mu-opioid cells | Short transient receptor potential channel 4 (Mus musculus), Q9QUQ5 | DAMGO-evoked Fluo4 calcium flux; hits give low values | B-score at 10 µM | hit rate 0.39% among 300,000 | AID 2247, 2010;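 active = B-score over 3 SD under the library average, no early fluorescence shift, positive overall ratio signal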
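Material: HEK293 cells with stable TRPC4beta plus mu-opioid receptor expression; probe or stimulus: DAMGO in two steps, submaximal then maximal; technique: Fluo4 calcium fluorescence by kinetic imaging, 5 s 1 Hz baseline; measure: integrated fluorescence ratio relative to baseline, converted to per-well B score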
TRPC6 activator: mouse TRPC6 channel activators, primary screen, cell-based, HEK293, membrane potential dye | Short transient receptor potential channel 6 (Mus musculus), Q61143 | HEK293-TRPC6 membrane potential dye fluorescence; hits give high values | B-score at 10 µM | hit rate 0.13% among 310,000 | AID 2550, 2010;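 active = B-score of the integrated fluorescence ratio above library mean plus 3 SD, and starting fluorescence ratio within library mean plus 5 SD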;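 note: higher score means more depolarization so channel activation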
A number is an active result; - = inactive; . = no result given.

SMILES	FID counter	TRPC6 inhibitor	TRPC4 potent	TRPC4 agonist	TRPC4 inh	TRPC6 activator
Cn1c(=O)c2c(nc(CN3CCc4ccccc4C3)n2Cc2ccccc2F)n(C)c1=O	-	-	-	169	-	-
CCOc1ccccc1-n1c(SCC(=O)N2CCOCC2)nc2ccccc2c1=O	-	-	-	-	-	-
O=C(OCC(=O)N1CCc2ccccc2C1)c1cccc([N+](=O)[O-])c1	-	-	-	-	-6	-
Cc1cc(-c2nnc(CCC(=O)N3CCN(Cc4cccc(F)c4)CC3)o2)c(C)o1	-	-	-	-	-	-
COc1ccccc1N1CCN(C(=O)C(=O)c2c[nH]c3ccccc23)CC1	-	-	-	-	-	-
COc1ccccc1/C=C/C1=NC(=C\C=C/c2ccccc2)/C(=O)O1	-	-	-	-	-	-
CCOC(=O)N1CCC(NC(=O)CCC(=O)N2CC(C)Oc3ccc(C)cc32)CC1 (configuration not stated)	-	-	-	-	-	-
COc1ccccc1C(=O)NC(CCSC)C(=O)NCc1ccccn1 (configuration not stated)	.	-	-	-	-	-
CC1CC1C(=O)OCc1cc(=O)n2cc(Br)ccc2n1 (configuration not stated)	-	-	-	-	-	-
COc1cccc(C(=O)OC2CCCN(C)C2)c1 (configuration not stated)	-	-	-	129	-	-
COc1ccc(C(=O)CN2CCN(CCN3C(=O)c4cccc5cccc(c45)C3=O)CC2)cc1	.	-	15	-	-	-
COC(=O)c1cnc(Oc2c(Cl)cc(N)cc2Cl)cc1C(F)(F)F	-	-	22	-	-	-
COc1ccc(S(=O)(=O)NCCCN2CCCC2=O)c(OC)c1	-	-	-	-	-	-
CCc1ccc(NC(=O)CN(C(=O)N2CCN(CC)CC2)S(=O)(=O)c2ccc(C)cc2)cc1	.	-	-	-	-	-
O=C(Cn1cc([N+](=O)[O-])cn1)Nc1ccccn1	-	-	-	-	-	-
Oc1ccccc1/C=N/NC(=S)NC1CC2CC1C1C=CCC21 (configuration not stated)	-	-	-	-	-8	-
CC(C)(C)c1cc(C(=O)NCc2cc(F)cc3c2OCOC3)n(Cc2ccccc2)n1	-	-	13	-	-	-
C#CCOCCOCCOCCNc1nc(N2CCN(C(=O)[C@H](Cc3ccc(O)cc3)n3cc([C@@H](N)CC(C)C)nn3)CC2)nc(N2CCN(C(=O)[C@H](Cc3cc4ccccc4[nH]3)n3cc([C@@H](N)CC(C)C)nn3)CC2)n1	37	-	-	-	-	-
CCOC(=O)c1ccc(N=C2C(=S)N(c3ccc(C(=O)OCC)cc3)C(=N)N2/N=C/c2ccccc2)cc1	-	-	17	-	-	-
Oc1ccc(Cl)cc1CNn1cnnc1	-	-	-	-	-	-
CC(C)n1c(SCC(=O)N2c3ccccc3Sc3ccccc32)nc2c1c(=O)n(C)c(=O)n2C	-	-	17	-	-	-
Cc1ccc(S(=O)(=O)N(Cc2ccc(F)cc2)Cc2ccco2)cc1	-	-	-	-	-	-
CCOC(=O)C1(CCOc2ccccc2)CCN(Cc2cc(OC)ccc2OC)CC1	-	-	-	98	-	-
CC(NCC(O)COCCC12CC3CC(CC(C3)C1)C2)c1ccccc1 (configuration not stated)	-	-	-	83	-	-
CC1CN(c2nc3c(c(=O)n(Cc4ccc(Cl)c(Cl)c4)c(=O)n3C)n2C)CC(C)O1 (configuration not stated)	-	-	14	-	-	-
SMILES	FID counter	TRPC6 inhibitor	TRPC4 potent	TRPC4 agonist	TRPC4 inh	TRPC6 activator
Cc1cc(N2CCN(C)CC2)nc2ccc(NC(=S)NCCN3CCc4ccccc4C3)cc12	38	-	-	-	-	-
COc1cccc(CNCc2ccccn2)c1OC	-	-	-	63	-6	-
C/[N+]([O-])=C\c1cccc(OCCN2CCN(c3ncc(C(F)(F)F)cc3Cl)CC2)c1	-	-	12	-	-	-
Cn1c(=O)c2c([nH]c(=S)n2Cc2ccc(Cl)cc2)n(C)c1=O	-	-	-	-	-	-
CN(C)c1ccc(C=C2C(=O)OC(C)(C(C)(C)C)OC2=O)cc1 (configuration not stated)	-	-	-	-	-	-
Cc1ccn2c(-c3csc(NCc4ccco4)n3)c(C)nc2c1	-	-	-	-	-6	-
CCOC(=O)N1CCN(C(=O)c2ccc(N(C)S(=O)(=O)c3ccc(C)cc3)cc2)CC1	-	-	-	-	-	-
O=C(Nc1ccccc1N1CCN(C(=O)c2ccccc2)CC1)c1ccc(Br)o1	-	-	-	-	-7	-
COc1ccc(C2c3c(ncn(CCCO)c3=N)Oc3ccc4ccccc4c32)cc1OC (configuration not stated)	-	-	-	-	-	-
Cc1ccc2[nH]c3c(=O)n(CCc4cnc[nH]4)cnc3c2c1	-	-	-	211	-	-
CN(C)S(=O)(=O)N1CCC(CCCC2CCN(S(=O)(=O)N(C)C)CC2)CC1	-	-	23	-	-	-
CC1(C)C(=O)NC(=O)N1Cc1ccccc1	.	-	-	76	-	-
CC(NC(=O)/C=C/c1ccccc1)c1ccccc1 (configuration not stated)	-	-	-	-	-	-
Cc1ccc(N2CC(C(=O)Nc3ccc(S(=O)(=O)NCC4CCCO4)cc3)CC2=O)cc1C (configuration not stated)	-	-	-	-	-	-
CCCn1c(/N=C/c2c[nH]c3ccccc23)nc2ccccc21	-	-	-	-	-	-
CCCCN(CC)CCCNC(=O)CN1C(=O)CSc2ccc(S(=O)(=O)N3CCOCC3)cc21	-	-	-	55	-	-
CN(Cc1ccccc1)C(=O)COC(=O)c1ccc(=O)n(Cc2ccccc2)n1	.	-	-	-	-	-
O=C(c1cnn2c(C(F)F)cc(-c3ccccc3)nc12)N1CCN(Cc2ccc3c(c2)OCO3)CC1	-	-	-	-	-	-
O=C(NCc1ccc(Cl)cc1)N1CCN(Cc2ccccc2)CC1	-	-	-	-	-	-
CCOC(=O)C1(CCOC)CCN(Cc2ccccc2-c2ccco2)CC1	-	-	-	123	-	-
c1ccc(OCC2CCNCC2)nc1	-	-	-	84	-	-
CCOc1cc(Br)ccc1S(=O)(=O)N1CC(C)OC(C)C1 (configuration not stated)	-	-	-	43	-	-
COCCn1nnnc1C(c1cc2cc(C)ccc2[nH]c1=O)N1CCN(C2CCCCC2)CC1 (configuration not stated)	-	-	-	-	-	-
CCOC(=O)CC1C(=O)NCCN1c1nc2ccc(C)cn2c(=O)c1/C=C1\SC(=S)N(C(C)CC)C1=O (configuration not stated)	-	-	-	62	-	61.4
CC(C)CCN1C(=O)CCC1(C)C(=O)NC1CCCCCCC1 (configuration not stated)	-	-	-	-	-	-
CC(C)Oc1ccccc1C1CC(=O)Nc2cc3c(cc21)OCCO3 (configuration not stated)	-	-	82	-	-	-
